Test results from ChEMBL document CHEMBL1141869.
Calls of active or inactive are those of the source. The calls are words filed in the database; no cut-off is given here.

Key:
[1] = target: NAD-dependent histone deacetylase SIR2 (Saccharomyces cerevisiae S288c) (UniProt P06700); test: Inhibitory activity against recombinant yeast Sir2 at 100 uM
How it was run: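 Purified His-tagged recombinant yeast Sir2p (3 μg) was incubated 60 min at 30 °C with 250 μM acetylated histone substrate, 1 mM DTT, 200 μM NAD⁺ and inhibitor at 0, 20, 75, 100, 150 or 300 μM. Deacetylation was detected fluorometrically after developer treatment (ex 360/em 450 nm). Values are means of at least three separate experiments.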

[2] = target: T1, NAD-dependent protein deacetylase sirtuin-1 (Homo sapiens) (UniProt Q96EB6); test: Inhibitory activity against human SIRT1 at 100 uM
T1 sequence (whole entry): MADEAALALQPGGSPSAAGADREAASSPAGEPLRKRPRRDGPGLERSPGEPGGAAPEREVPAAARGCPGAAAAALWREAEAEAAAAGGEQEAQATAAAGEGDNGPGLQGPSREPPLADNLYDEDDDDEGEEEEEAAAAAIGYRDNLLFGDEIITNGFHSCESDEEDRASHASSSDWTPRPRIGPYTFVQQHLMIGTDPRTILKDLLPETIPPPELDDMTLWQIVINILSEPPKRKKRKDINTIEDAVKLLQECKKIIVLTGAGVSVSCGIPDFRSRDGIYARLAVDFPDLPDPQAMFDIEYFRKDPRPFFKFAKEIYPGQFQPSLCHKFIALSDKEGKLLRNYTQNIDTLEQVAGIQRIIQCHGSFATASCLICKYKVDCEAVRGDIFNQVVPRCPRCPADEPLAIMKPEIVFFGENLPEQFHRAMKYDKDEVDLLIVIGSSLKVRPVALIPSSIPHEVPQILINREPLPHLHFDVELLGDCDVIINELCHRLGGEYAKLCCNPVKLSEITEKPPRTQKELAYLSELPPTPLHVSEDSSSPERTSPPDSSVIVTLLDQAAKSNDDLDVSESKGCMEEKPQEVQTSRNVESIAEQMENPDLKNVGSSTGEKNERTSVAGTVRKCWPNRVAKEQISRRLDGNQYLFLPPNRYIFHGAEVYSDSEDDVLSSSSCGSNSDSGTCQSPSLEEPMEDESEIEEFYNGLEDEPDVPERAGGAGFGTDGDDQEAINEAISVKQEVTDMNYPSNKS
How it was run: (§1)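 His-tagged recombinant human SIRT1 or SIRT2 (1 μg), purified, run in a fluorogenic deacetylase assay with 250 μM acetylated histone substrate, 1 mM DTT and 200 μM NAD⁺ for 60 min at 37 °C. Inhibitor was tested at 0, 20, 75, 100, 150 or 300 μM. Developer was added and fluorescence read at ex 360/em 450 nm. Values are the mean of at least three separate experiments.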

[3] = target: T2, NAD-dependent protein deacetylase sirtuin-2 (Homo sapiens) (UniProt Q8IXJ6); test: Inhibitory activity against human SIRT2 at 100 uM; how it was run: as §1
T2 sequence (whole entry): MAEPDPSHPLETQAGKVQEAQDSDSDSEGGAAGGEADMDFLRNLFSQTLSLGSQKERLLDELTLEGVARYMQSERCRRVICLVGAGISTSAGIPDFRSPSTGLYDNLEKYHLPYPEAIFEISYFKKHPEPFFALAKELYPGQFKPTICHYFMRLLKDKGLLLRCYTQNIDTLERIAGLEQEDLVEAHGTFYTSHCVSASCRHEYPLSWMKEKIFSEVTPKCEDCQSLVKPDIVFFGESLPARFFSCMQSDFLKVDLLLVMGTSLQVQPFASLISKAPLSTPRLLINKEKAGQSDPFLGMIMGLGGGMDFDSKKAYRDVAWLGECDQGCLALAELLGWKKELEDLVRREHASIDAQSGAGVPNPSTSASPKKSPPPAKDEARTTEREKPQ

Chain of NAD-dependent histone deacetylase SIR2 (Saccharomyces cerevisiae S288c) (P06700 whole entry): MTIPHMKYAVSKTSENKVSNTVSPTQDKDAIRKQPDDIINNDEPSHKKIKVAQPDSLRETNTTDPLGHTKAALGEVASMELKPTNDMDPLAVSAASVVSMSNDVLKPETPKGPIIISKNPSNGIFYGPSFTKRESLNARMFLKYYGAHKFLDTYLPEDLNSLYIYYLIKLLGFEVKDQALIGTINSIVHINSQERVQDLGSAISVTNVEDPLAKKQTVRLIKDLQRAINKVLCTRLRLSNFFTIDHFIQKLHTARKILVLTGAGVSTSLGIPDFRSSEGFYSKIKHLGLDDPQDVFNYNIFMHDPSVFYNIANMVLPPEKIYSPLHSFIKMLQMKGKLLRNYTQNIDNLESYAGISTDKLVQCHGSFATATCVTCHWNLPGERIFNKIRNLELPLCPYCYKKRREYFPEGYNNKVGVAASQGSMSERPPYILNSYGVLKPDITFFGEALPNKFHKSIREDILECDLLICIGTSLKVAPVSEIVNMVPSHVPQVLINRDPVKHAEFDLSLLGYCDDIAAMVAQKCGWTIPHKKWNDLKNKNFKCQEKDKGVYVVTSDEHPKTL

| SMILES | inhibition [1] | inhibition [2] | inhibition [3] [%] |
| --- | --- | --- | --- |
| NC(=O)c1ccccc1/N=C/c1c(O)ccc2ccccc12 | inactive | inactive |  |
| N#Cc1ccccc1/N=C/c1c(O)ccc2ccccc12 | 15% | 20% |  |
| C[C@H](NC(=O)c1ccccc1/N=C/c1c(O)ccc2ccccc12)c1ccccc1 | 57% | 60.2% | 73.5 |
| CC(NC(=O)c1cccc(/N=C/c2c(O)ccc3ccccc23)c1)c1ccccc1 (stereo not given) | 53.9% | 63% | 79.2 |
| O=C(O)c1ccccc1/N=C/c1c(O)ccc2ccccc12 | 5% | 26% |  |
| CC(NC(=O)c1ccc(/N=C/c2c(O)ccc3ccccc23)cc1)c1ccccc1 (stereo not given) | 59.8% | 82.6% | 80.2 |
| CC(NC(=O)c1ccccc1/N=C/c1cccc2ccccc12)c1ccccc1 (stereo not given) | 10% | 33% |  |
| CCOC(=O)c1ccccc1/N=C/c1c(O)ccc2ccccc12 | 20% | 9% |  |
| CC(NC(=O)c1ccccc1/N=C/c1c(O)ccc2ccccc12)c1ccccc1 (stereo not given) | 65.6% | 44.5% | 71 |
| C[C@@H](NC(=O)c1ccccc1/N=C/c1c(O)ccc2ccccc12)c1ccccc1 | 55.5% | 61.8% | 72.2 |
